Data on 25 compounds can be found in ChEMBL document CHEMBL4732173, “Easily accessed nitroquinolones exhibiting potent and selective anti-tubercular activity” (Eur J Med Chem, 2021).

By MIC90 is commonly meant an inhibitory concentration at the 90% level, which refers to growth in some studies and to a panel of isolates in others.

The test system of assay [1] is Mycobacterium tuberculosis. Put plainly: Antitubercular activity against Mycobacterium tuberculosis harboring gfp reporter gene and wild type DrpE1 assessed as inhibition of bacterial growth incubated for 14 days by fluorescence based analysis. It is filed as functional. The conditions noted are these: 336 h, time 14 day. The method in brief: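 Controls were rifampicin at 2× MIC and 5% DMSO. Plates ran 14 days at 37 °C, 5% CO2, with GFP read at ex 485/em 520. Data were normalised and curve-fitted (Levenberg-Marquardt). MIC90 is the lowest concentration inhibiting >90% of growth.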
(In general: Reporter assays use an easily measured gene product as a stand-in for the process of interest.)

The subject of assay [2] is Mycobacterium tuberculosis. Put plainly: Antitubercular activity against Mycobacterium tuberculosis harboring gfp reporter gene and DrpE1 mutation assessed as inhibition of bacterial growth incubated for 14 days by fluorescence based analysis. It is filed as functional. The conditions noted are these: time 14 day.

Converted amounts (≈) assume the structure as drawn. Some results are limits rather than exact numbers.

Turning to `O=C(NCCOCCO)c1cn(Cc2cccc(F)c2)c2ccc([N+](=O)[O-])cc2c1=O`, the MIC90 in assay [1] is > 125 µM.
With `O=C(NCCN1CCOCC1)c1cn(Cc2cccc(F)c2)c2ccc([N+](=O)[O-])cc2c1=O`, the MIC90 in assay [1] was > 125 µM.
With `N#Cc1ccc(Cn2cc(C(=O)NCCOCCO)c(=O)c3cc([N+](=O)[O-])ccc32)cc1`, in assay [1], the MIC90 was determined as 14 µM (≈ 6.11 µg/mL).
Same read-out and setting: with `CO[C@H]1/C=C/O[C@@]2(C)Oc3c(C)c(O)c4c(O)c(c(/C=N/N5CCN(C)CC5)c(O)c4c3C2=O)NC(=O)/C(C)=C\C=C\[C@H](C)[C@H](O)[C@@H](C)[C@@H](O)[C@@H](C)[C@H](OC(C)=O)[C@@H]1C` [RIFAMPIN] the figure was 0.01 µM (≈ 0.00823 µg/mL).
The same measure, in the same setting: the result for `N#Cc1cccc(Cn2cc(C(=O)NCCNCCO)c(=O)c3cc([N+](=O)[O-])ccc32)c1` reads 3.69 µM (≈ 1.61 µg/mL); that for `N#Cc1ccc(Cn2cc(C(=O)NCCNCCO)c(=O)c3cc([N+](=O)[O-])ccc32)cc1`, > 125 µM.
Consider `COCCNC(=O)c1cn(Cc2cccc(Cl)c2)c2ccc([N+](=O)[O-])cc2c1=O`, for which the MIC90 in assay [1] came out at 0.675 µM (≈ 0.281 µg/mL).
On the same count and under the same terms, the result for `O=C(NCCN1CCOCC1)c1cn(Cc2cccc(Cl)c2)c2ccc([N+](=O)[O-])cc2c1=O` reads 31.9 µM (≈ 15 µg/mL); that for `CCOC(=O)c1c[nH]c2c(C(F)(F)F)cc([N+](=O)[O-])cc2c1=O`, 1.84 µM (≈ 0.609 µg/mL).
Same read-out and setting: with `COCCNC(=O)c1cn(Cc2cccc(C#N)c2)c2ccc([N+](=O)[O-])cc2c1=O` the figure was > 125 µM.
Take `COCCNC(=O)c1cn(Cc2ccc(C#N)cc2)c2ccc([N+](=O)[O-])cc2c1=O`: the MIC90 in assay [1] is > 125 µM.
Consider `COCCNC(=O)c1cn(Cc2ccc(F)cc2)c2ccc([N+](=O)[O-])cc2c1=O`, for which the MIC90 was 62.5 µM (≈ 25 µg/mL) in assay [2] and < 0.244 µM in assay [1].
Turning to `O=C(NCCNCCO)c1cn(Cc2ccc(F)cc2)c2ccc([N+](=O)[O-])cc2c1=O`, the MIC90 in assay [1] was 0.919 µM (≈ 0.394 µg/mL).
On the same count and under the same terms, the result for `COCCNC(=O)c1cn(Cc2cccc(F)c2)c2ccc([N+](=O)[O-])cc2c1=O` reads > 125 µM; that for `N#Cc1cccc(Cn2cc(C(=O)NO)c(=O)c3cc([N+](=O)[O-])ccc32)c1`, > 125 µM.
Take `O=C(NCCN1CCOCC1)c1cn(Cc2cccc(Br)c2)c2ccc([N+](=O)[O-])cc2c1=O`: the MIC90 in assay [1] is > 125 µM.
On the same count and under the same terms, with `O=C(NO)c1cn(Cc2cccc(F)c2)c2ccc([N+](=O)[O-])cc2c1=O` the figure was > 125 µM; with `O=C(NCCOCCO)c1cn(Cc2cccc(Cl)c2)c2ccc([N+](=O)[O-])cc2c1=O`, 16 µM (≈ 7.15 µg/mL).
On to `N#Cc1cccc(Cn2cc(C(=O)NCCOCCO)c(=O)c3cc([N+](=O)[O-])ccc32)c1`, for which the MIC90 in assay [1] worked out at 15 µM (≈ 6.54 µg/mL).
Still for that read-out and setting: with `N#Cc1cccc(Cn2cc(C(=O)O)c(=O)c3cc([N+](=O)[O-])ccc32)c1` the figure was > 125 µM.
In the case of `O=C(NO)c1cn(Cc2cccc(Cl)c2)c2ccc([N+](=O)[O-])cc2c1=O`, in assay [1], the MIC90 worked out at 125 µM (≈ 46.7 µg/mL).
For the compound `NNC(=O)c1ccncc1` [ISONIAZID], the MIC90 in assay [1] turned out to be 0.2 µM (≈ 0.0274 µg/mL).
The same measure, in the same setting: the result for `O=C(NO)c1cn(Cc2cccc(Br)c2)c2ccc([N+](=O)[O-])cc2c1=O` reads > 125 µM.
On the same count and under the same terms, with `O=C(NCCOCCO)c1cn(Cc2ccc(F)cc2)c2ccc([N+](=O)[O-])cc2c1=O` the figure was 8.08 µM (≈ 3.47 µg/mL).
Same read-out and setting: with `O=C(NCCNCCO)c1cn(Cc2cccc(F)c2)c2ccc([N+](=O)[O-])cc2c1=O` the figure was 3.7 µM (≈ 1.59 µg/mL).
